pPAFAH inh: pPAFAH (human) enzyme inhibition; hit rate 1.5% among 330,000; recombinant pPAFAH, FP-rhodamine probe fluorescence polarization; inhibition, % at 3.39 µM; Q13093;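 active = inhibition above the mean inhibition across the screen plus 3 SD, cut at about 25% in these data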;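 also: inhibitors block binding of the rhodamine activity-based probe so polarization drops; 0% = enzyme with DMSO and 100% = wells lacking pPAFAH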
Target sequence (Q13093 whole entry, looked up): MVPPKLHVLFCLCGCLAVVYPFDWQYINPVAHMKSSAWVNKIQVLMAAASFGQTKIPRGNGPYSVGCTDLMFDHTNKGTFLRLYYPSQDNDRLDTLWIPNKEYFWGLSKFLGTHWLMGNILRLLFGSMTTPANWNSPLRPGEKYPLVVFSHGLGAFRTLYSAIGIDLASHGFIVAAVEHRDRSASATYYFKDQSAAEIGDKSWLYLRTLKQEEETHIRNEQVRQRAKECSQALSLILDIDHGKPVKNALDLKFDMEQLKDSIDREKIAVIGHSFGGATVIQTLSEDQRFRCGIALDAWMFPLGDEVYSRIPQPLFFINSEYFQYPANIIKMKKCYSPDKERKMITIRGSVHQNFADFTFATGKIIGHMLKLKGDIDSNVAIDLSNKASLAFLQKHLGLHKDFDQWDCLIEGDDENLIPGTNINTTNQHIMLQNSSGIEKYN
PAFAH1B2 FP inh: inhibitors of human PAFAH1B2; AID 492953; hit rate 1.2% among 340,000; inhibition, % at 3.39 µM; recombinant PAFAH1B2, FP-rhodamine activity probe, fluorescence polarization; P68402;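 active = inhibition above the mean of all tested compounds plus 3 SD, cut at about 24% in these data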;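 also: 0% = enzyme with DMSO and 100% = wells lacking PAFAH1B2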
Target sequence (P68402 whole entry, looked up): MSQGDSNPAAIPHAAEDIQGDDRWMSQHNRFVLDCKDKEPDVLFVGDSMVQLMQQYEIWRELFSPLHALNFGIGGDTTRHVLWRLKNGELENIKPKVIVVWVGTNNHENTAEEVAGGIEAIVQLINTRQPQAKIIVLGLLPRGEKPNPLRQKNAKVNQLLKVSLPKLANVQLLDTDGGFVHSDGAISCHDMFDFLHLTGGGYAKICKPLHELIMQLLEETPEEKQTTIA
RBBP9 inhibitor: inhibitors of human serine hydrolase RBBP9. hit rate 0.2% among 220,000. inhibition, % at 7.94 µM. O75884. recombinant RBBP9, FP-Rh probe fluorescence polarization;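 active = inhibition above the campaign mean of all tested compounds plus 3 SD, cut at about 14% in these data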;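 also: plate controls were DMSO wells with RBBP9 for no effect and wells lacking RBBP9 protein for full effect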
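Assay system: recombinant human RBBP9; Reagent: Serine-hydrolase probe FP-Rh, 375 nM pre-mixing; Doses: 7.94 µM single dose, 0.794% DMSO; Incubation: 30 min then 45 min, 25 °C; Detection: fluorescence polarization (mP), excitation 525 nm, emission 598 nm; Evaluation: percent inhibition from mP, scaled between DMSO and no-protein wells.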
PAFAH1B3 inh: PAFAH1B3 (human) inhibition; recombinant PAFAH1B3, FP-rhodamine probe, fluorescence polarization; Q15102; hit rate 0.28% among 340,000; inhibition, % at 3.39 µM;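 active = inhibition above the screen-wide average of all tested compounds plus 3 SD, cut at about 25% in these data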;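 also: 0% = enzyme with DMSO only and 100% = wells lacking PAFAH1B3 protein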
PAFAH2 FP inh: PAFAH2 (human) inhibition | AID 492956 | inhibition, % at 3.39 µM | recombinant PAFAH2, FP-rhodamine activity probe, fluorescence polarization | hit rate 0.99% among 340,000 | Q99487;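 active = inhibition above the mean over all tested compounds plus 3 SD, cut at about 30% in these data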;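 also: inhibitors block probe labeling of enzyme so polarization drops; 0% = enzyme with DMSO and 100% = wells lacking PAFAH2 protein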
pPAFAH FP conf: pPAFAH (human) inhibition, confirmed. shares compounds with pPAFAH inh. recombinant pPAFAH, FP-Rh probe fluorescence polarization. inhibition, % at 3.39 µM. hit rate 72% among 2,300;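 active = mean inhibition of the triplicate above the hit cutoff set for the earlier primary screen, cut at about 25% in these data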;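 also: 0% = enzyme with DMSO and 100% = wells lacking pPAFAH enzyme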
An asterisk follows results filed as active; · = not tested or not shown. This is a sample that favours compounds with a hit; in the whole collection about 2.7% have one here.

SMILES | pPAFAH inh | PAFAH1B2 FP inh | RBBP9 inhibitor | PAFAH1B3 inh | PAFAH2 FP inh | pPAFAH FP conf
N#C/C(=N\Nc1cccc([N+](=O)[O-])c1)C(=O)c1ccc(Br)cc1 | 60* | 14 | -5 | 24 | 35* | 61*
COc1cccc(CC2(CO)CCCN(Cc3sc(N4CCCC4)nc3Cl)C2)c1 (stereo not given) | -11 | 4 | -1 | -1 | 8 | ·
O=S(=O)(c1ccccc1)c1cc(O)ccc1O | 2 | 1 | 3 | 2 | 3 | ·
CN(CC(=O)Nc1ccc(C(N)=O)cc1)CC(=O)Nc1ccccc1Br | 59* | -2 | -7 | 7 | -8 | 4
Cn1c(SCc2ccccc2)nccc1=O | · | 8 | · | 21 | -2 | ·
O=C(NNC(=O)c1cc2cc(Br)ccc2oc1=O)c1ccc(O)cc1O | 47* | 1 | -4 | 16 | 10 | 47*
CC(OC(=O)c1ccccn1)C(=O)Nc1ccc2c(c1)OCCO2 (stereo not given) | 48* | 0 | · | 2 | -4 | 4
O=C1NC(=Nc2ccccc2Cl)S/C1=C\c1cc([N+](=O)[O-])ccc1O | 41* | 28* | · | 61* | 44* | 63*
Cc1ccc(S(=O)(=O)/N=C2/NC(=O)/C(=C/c3cc([N+](=O)[O-])ccc3O)S2)cc1 | 41* | 61* | · | 44* | 48* | 63*
COc1cc(/C=N/Nc2ccc(Cl)c(C(=O)O)c2)ccc1OC(=O)c1ccc(F)cc1 | 3 | 1 | · | 12 | 4 | ·
O=C(CNC(=O)c1nc[nH]c1C(=O)NCc1ccccc1)OCc1ccccc1 | 35* | 8 | · | 14 | 4 | 24
COCCN(C(=O)c1ccc(C#N)cc1)c1c(N)n(Cc2ccccc2)c(=O)[nH]c1=O | 2 | 6 | · | 2 | 5 | ·
Cn1c(O)c(/C=N/NC(=O)c2cc3ccccc3cc2O)c2ccccc21 | 62* | 37* | · | 37* | 13 | 49*
Cc1ccc(S(=O)(=O)N(C)C)cc1NC(=O)CN1C(=O)NC(Cc2ccccc2)C1=O (stereo not given) | 42* | 2 | · | -2 | -3 | -3
C[C@H](CO)N1C[C@H](C)[C@@H](CN(C)C(=O)Nc2ccc(C(F)(F)F)cc2)Oc2ccc(NS(=O)(=O)c3ccccc3)cc2C1=O | 76* | 4 | · | 0 | 2 | 68*
CC1CCCCC1N=C1NC(C)(C)CS1 (stereo not given) | -7 | 2 | -5 | -3 | 5 | ·
CCCCOc1ccc(Nc2cc(Cl)ccc2C(=O)O)cn1 | 57* | 6 | 0 | 12 | 9 | 41*
CCCCC[C@H](O)/C=C/[C@@H]1[C@@H](C/C=C\CCCC(=O)O)[C@@H](O)C[C@H]1O | 6 | 4 | -11 | 4 | -4 | ·
O=C(O)c1cccc2c(-c3ccccc3)c(-c3ccccc3)[nH]c12 | 52* | 48* | -1 | -2 | -4 | 46*
COc1ccc(CNC(=O)C2CCC(CNC(=O)[C@@H]3Cc4ccccc4CN3)CC2)cc1 (stereo not given in full) | -2 | 2 | · | 2 | -3 | ·
Cc1nn(-c2ccccc2)c2sc(-c3n[nH]c(=S)o3)cc12 | 52* | 4 | 3 | 9 | 19 | 69*
COc1ccc(C(=O)NCC2OCCc3ccccc32)c(O)c1 (stereo not given) | -3 | -1 | -6 | 7 | 3 | ·
O=C(O)c1ccc(N=Nc2c(O)[nH]c3cc(Cl)ccc23)cc1 | 5 | 10 | 0 | 13 | 5 | ·
CC(=O)Nc1ccc(S(=O)(=O)N2CCC(C(=O)NCc3cccnc3)CC2)cc1 | 6 | -1 | · | 3 | 3 | ·
O=C(CCN1C(=O)/C(=C/c2ccccc2Cl)SC1=S)Nc1ccccc1C(=O)O | 11 | 10 | · | 8 | 11 | ·
SMILES | pPAFAH inh | PAFAH1B2 FP inh | RBBP9 inhibitor | PAFAH1B3 inh | PAFAH2 FP inh | pPAFAH FP conf
CN(CC(=O)Nc1cccc(F)c1)C(=O)c1cc(S(=O)(=O)N2CCN(c3ccccc3)CC2)ccc1Cl | 3 | 2 | · | -1 | 5 | ·
O=C(CN1C(=O)NC(c2ccccc2)(c2ccccc2)C1=O)NCc1ccc(F)cc1 | -3 | 11 | · | 13 | 3 | ·
O=C1C(=Cc2ccc(Br)o2)C(=O)c2ccccc21 | 50* | 9 | -4 | 18 | 71* | 66*
C/C(=N/NC(=O)c1cc2ccccc2cc1O)C1C(=O)c2ccccc2C1=O | 77* | 73* | -2 | 37* | 74* | 68*
O=C(NCCO)c1ccc2nc(-c3ccco3)c(-c3ccco3)nc2c1 | 39* | 19 | -1 | 40* | 31* | 11
CCCCOC(=O)c1ccc(OC(=O)N2CCOCC2)cc1 | 94* | 4 | · | 7 | 36* | 97*
Cc1ccc(-c2cc(-c3ccco3)c(C#N)c(=O)[nH]2)cc1 | 35* | 7 | 2 | 13 | 23 | 21
O=C1OC(c2cccs2)=N/C1=C/c1ccc(-c2cccc(C(=O)O)c2)o1 | · | 4 | -8 | 10 | 14 | ·
Cc1cccc(Nc2nc(-c3ccc(O)c(O)c3)cs2)n1 | 51* | 2 | · | 21 | 7 | 28*
COC(=O)CSc1cc(C(=O)c2nccn2C)c2ccccc2n1 | 43* | -1 | -6 | 5 | 0 | 22
CSC1=NC(=O)/C(=C\c2cccc3ccccc23)S1 | -5 | 5 | -2 | 0 | 0 | ·
COc1ccc(OCC(=O)O/N=C(\N)Cc2cccs2)cc1 | 23 | 14 | -2 | 5 | -7 | ·
CCOc1ccccc1CNC(=O)C(C)n1nc(C)c2c(C)n(-c3ccccc3)nc2c1=O (stereo not given) | 58* | 1 | · | 3 | -1 | 0
CCOc1ccc(CNC(=O)c2nnc(CS(=O)(=O)c3ccccc3)o2)cc1OC | 4 | 5 | · | -12 | 0 | ·
CCOc1ccc(OCCC(=O)OCC(=O)Nc2ccc(N3CCOCC3)cc2)cc1 | 35* | -7 | · | 11 | -15 | 23
O=C(CNC(=O)c1ccc2ccccc2c1)NC1CCCCC1 | 3 | -4 | · | 5 | 6 | ·
CCOC(=O)Cc1cc(=O)[nH]c(/N=C(\N)Nc2ccc(C)cc2C)n1 | 3 | 2 | -2 | 3 | 4 | ·
O=C(NCc1ccco1)c1sc(=S)n2c1[nH]c(=O)c1ccccc12 | 47* | 18 | -5 | 19 | 30 | 61*
CC(=O)Nc1ccc(NC(=O)COC(=O)c2ccc(Cl)nc2)cc1 | · | 0 | · | 7 | 1 | ·
Cc1ccc(S(=O)(=O)N2CCN(C(=O)COC(=O)c3cccnc3Cl)CC2)c(C)c1 | 3 | 0 | · | 7 | -3 | ·
CCOc1ccc(NS(=O)(=O)c2cc(C(=O)N3CCCC3)ccc2Cl)cc1 | 2 | 1 | · | 1 | -1 | ·
CCOc1ccc(-n2ccnc2)nn1 | 45* | 1 | 2 | 6 | -8 | 4
NS(=O)(=O)c1ccc(CNC(=O)Cc2cccs2)cc1 | 35* | -2 | · | 6 | 10 | 7
CC(C)N1CC=C2C(C#N)=C(N)C(C#N)(C#N)C(c3ccccc3)C2C1 (stereo not given) | 8 | 7 | -2 | 2 | 0 | ·
CCC(C(=O)NCCC(C)C)n1ccc2cc(S(=O)(=O)N3CCCCC3)ccc21 (stereo not given) | -4 | 7 | · | 1 | 9 | ·
COc1ccc(C)cc1NC(=O)CNC(C)C(=O)Nc1ccc(C(C)=O)cc1 (stereo not given) | -6 | 11 | · | 3 | 4 | ·

Assay outcomes (PubChem)
